# Measured values from ChEMBL document CHEMBL2034842, “Synthesis, anti-Candida activity, and cytotoxicity of new (4-(4-iodophenyl)thiazol-2-yl)hydrazine derivatives” (Eur J Med Chem, 2012).
# What was measured:
# [1] = tested on: Klebsiella pneumoniae; assay: Antibacterial activity against Klebsiella pneumoniae after 18 to 22 hrs by […]; type: functional
# [2] = tested on: Klebsiella aerogenes; assay: Antibacterial activity against Enterobacter aerogenes after 18 to 22 hrs by […]; type: functional
# [3] = Cytotoxicity against human Hep2 cells assessed as cell survival fraction at 10 ug/mL after 24 hrs by trypan blue exclusion method; type: cell-based; settings: HEp-2 cells, read-out: Survival
# Method in brief: (§1)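 Hep2 cells grown in DMEM + 10% FBS + 1% pen/strep at 37 °C, 5% CO2, used at 60–70% confluency. Exponential-phase cells (1 × 10^5/mL) incubated 24 h with six concentrations (100–0.05), final DMSO ≤0.5%. Controls were cells alone or cells + DMSO, with 1 mM sodium nitroprusside as positive control. Cells scraped off, mixed 1:1 with 0.4% trypan blue and counted on a hemocytometer by two operators. Blue cells were scored dead; results given as % viable cells.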
# [4] = tested on: [Candida] sake; assay: Antifungal activity against 2 strains of Candida sake after 24 hrs by […]; type: functional; settings: Fermentozyma sake
# [5] = Cytotoxicity against human Hep2 cells assessed as cell survival fraction at 5 ug/mL after 24 hrs by trypan blue exclusion method; type: cell-based; settings: HEp-2 cells, read-out: Survival; method in brief: as §1
# [6] = Cytotoxicity against human Hep2 cells assessed as cell survival fraction at 0.5 ug/mL after 24 hrs by trypan blue exclusion method; type: cell-based; settings: HEp-2 cells, read-out: Survival; method in brief: as §1
# [7] = tested on: HEp-2; assay: Antiproliferative activity against human Hep2 cells assessed as cell survival fraction after 24 hrs by MTT assay; type: cell-based; settings: HEp-2, 24 h
# Method in brief: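 Hep2 laryngeal carcinoma cells seeded in triplicate at 1 × 10^5/well in serum-free DMEM. Exposed 24 h at 37 °C, 5% CO2, to six concentrations ([…]); DMSO ≤0.5%. MTT reagent added for 2 h at 37 °C, then detergent for 2 h at room temperature in the dark. OD550 minus OD650 read. EC50 from ≥3 independent experiments.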
# [8] = tested on: Pichia kudriavzevii; assay: Antifungal activity against 3 strains of Candida krusei after 24 hrs by […]; type: functional
# [9] = tested on: Escherichia coli; assay: Antibacterial activity against Escherichia coli after 18 to 22 hrs by […]; type: functional
# [10] = tested on: Candida albicans; assay: Antifungal activity against 10 strains of Candida albicans after 24 hrs by […]; type: functional
# [11] = tested on: Candida parapsilosis; assay: Antifungal activity against 4 strains of Candida parapsilosis after 24 hrs by […]; type: functional; settings: Lodderomyces parapsilosis
# [12] = tested on: Streptococcus pyogenes; assay: Antibacterial activity against Streptococcus pyogenes after 18 to 22 hrs by […]; type: functional
# [13] = Antiproliferative activity against human Hep2 cells assessed as cell survival fraction at 0.05 ug/mL after 24 hrs by MTT assay; type: cell-based; settings: HEp-2 cells, read-out: Survival
# Method in brief: (§2)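 Hep2 (human laryngeal carcinoma) cells maintained in DMEM + 10% FBS + 1% pen/strep, 37 °C, 5% CO2. Seeded in triplicate at 1 × 10^5/well in serum-free medium and exposed 24 h at 37 °C to six compound concentrations (100–0.05). DMSO stock diluted in medium, final DMSO ≤0.5%. MTT reagent added for 2 h at 37 °C, then detergent for 2 h at RT in the dark. Read as OD550 minus OD650.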
# [14] = tested on: HEp-2; assay: Cytotoxicity against human Hep2 cells assessed as cell survival fraction after 24 hrs by trypan blue exclusion method; type: cell-based; settings: HEp-2, 24 h
# Method in brief: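 Hep2 cells in DMEM with 10% FBS and 1% penicillin-streptomycin, at 37 °C, 5% CO2, grown to 60–70% confluency. Seeded at 1 × 10^5/mL and exposed 24 h to six concentrations ([…]); DMSO ≤0.5%. Controls were cells alone, cells with DMSO, and 1 mM nitroprusside. Scraped cells mixed 1:1 with 0.4% trypan blue; blue cells counted as dead by hemocytometer, two operators. EC50 from ≥3 independent experiments.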
# [15] = tested on: Nakaseomyces glabratus; assay: Antifungal activity against 4 strains of Candida glabrata after 24 hrs by […]; type: functional
# [16] = tested on: Staphylococcus warneri; assay: Antibacterial activity against Staphylococcus warneri after 18 to 22 hrs by […]; type: functional
# [17] = tested on: Candida tropicalis; assay: Antifungal activity against 4 strains of Candida tropicalis after 24 hrs by […]; type: functional
# [18] = tested on: Proteus vulgaris; assay: Antibacterial activity against Proteus vulgaris after 18 to 22 hrs by […]; type: functional
# [19] = Antiproliferative activity against human Hep2 cells assessed as cell survival fraction at 10 ug/mL after 24 hrs by MTT assay; type: cell-based; settings: HEp-2 cells, read-out: Survival; method in brief: as §2
# [20] = Antiproliferative activity against human Hep2 cells assessed as cell survival fraction at 5 ug/mL after 24 hrs by MTT assay; type: cell-based; settings: HEp-2 cells, read-out: Survival; method in brief: as §2
# [21] = tested on: Staphylococcus aureus; assay: Antibacterial activity against Staphylococcus aureus after 18 to 22 hrs by […]; type: functional
# [22] = Antiproliferative activity against human Hep2 cells assessed as cell survival fraction at 0.5 ug/mL after 24 hrs by MTT assay; type: cell-based; settings: HEp-2 cells, read-out: Survival; method in brief: as §2
# [23] = tested on: Enterococcus faecalis; assay: Antibacterial activity against Enterococcus faecalis after 18 to 22 hrs by […]; type: functional
# [24] = Cytotoxicity against human Hep2 cells assessed as cell survival fraction at 100 ug/mL after 24 hrs by trypan blue exclusion method; type: cell-based; settings: HEp-2 cells, read-out: Survival; method in brief: as §1
# [25] = Cytotoxicity against human Hep2 cells assessed as cell survival fraction at 50 ug/mL after 24 hrs by trypan blue exclusion method; type: cell-based; settings: HEp-2 cells, read-out: Survival; method in brief: as §1
# [26] = Antiproliferative activity against human Hep2 cells assessed as cell survival fraction at 100 ug/mL after 24 hrs by MTT assay; type: cell-based; settings: HEp-2 cells, read-out: Survival; method in brief: as §2
# [27] = Antiproliferative activity against human Hep2 cells assessed as cell survival fraction at 50 ug/mL after 24 hrs by MTT assay; type: cell-based; settings: HEp-2 cells, read-out: Survival; method in brief: as §2
# [28] = Cytotoxicity against human Hep2 cells assessed as cell survival fraction at 0.05 ug/mL after 24 hrs by trypan blue exclusion method; type: cell-based; settings: HEp-2 cells, read-out: Survival; method in brief: as §1
SMILES,MIC [1] [µg/mL],MIC [2] [µg/mL],"viability at 24 h, 10 ug/mL [3] [%]",MIC [4] [µg/mL],"viability at 24 h, 5 ug/mL [5] [%]","viability at 24 h, 0.5 ug/mL [6] [%]",EC50 [7] [µg/mL],MIC [8] [µg/mL],MIC [9] [µg/mL],MIC [10] [µg/mL],MIC [11] [µg/mL],MIC [12] [µg/mL],"viability at 24 h, 0.05 ug/mL [13] [%]",EC50 [14] [µg/mL],MIC [15] [µg/mL],MIC [16] [µg/mL],MIC [17] [µg/mL],MIC [18] [µg/mL],"viability at 24 h, 10 ug/mL [19] [%]","viability at 24 h, 5 ug/mL [20] [%]",also measured
CC1CCC/C1=N\Nc1nc(-c2ccc(I)cc2)cs1 (configuration not stated),> 128,> 128,70,32,67,89,30,2,32,0.25,2,8,100,30,2,32,0.5,32,36,60,"MIC [21]: 32 µg/mL; viability at 24 h, 0.5 ug/mL [22]: 90%; MIC [23]: 32 µg/mL; viability at 24 h, 100 ug/mL [24]: 0%; viability at 24 h, 50 ug/mL [25]: 0%; viability at 24 h, 100 ug/mL [26]: 6%; viability at 24 h, 50 ug/mL [27]: 12%; viability at 24 h, 0.05 ug/mL [28]: 92%"
CC1CC/C(=N\Nc2nc(-c3ccc(I)cc3)cs2)C1 (configuration not stated),> 128,32,88,4,83,92,50,2,32,0.25,2,32,100,51,2,32,0.5,32,90,92,"MIC [21]: 32 µg/mL; viability at 24 h, 0.5 ug/mL [22]: 100%; MIC [23]: 32 µg/mL; viability at 24 h, 100 ug/mL [24]: 0%; viability at 24 h, 50 ug/mL [25]: 69%; viability at 24 h, 100 ug/mL [26]: 10%; viability at 24 h, 50 ug/mL [27]: 28%; viability at 24 h, 0.05 ug/mL [28]: 95%"
C/C(=N\Nc1nc(-c2ccc(I)cc2)cs1)c1ccncc1,> 128,> 128,30,4,66,85,25,2,16,0.25,2,4,95,30,2,8,0.5,16,35,58,"MIC [21]: 8 µg/mL; viability at 24 h, 0.5 ug/mL [22]: 95%; MIC [23]: 4 µg/mL; viability at 24 h, 100 ug/mL [24]: 0%; viability at 24 h, 50 ug/mL [25]: 37%; viability at 24 h, 100 ug/mL [26]: 0%; viability at 24 h, 50 ug/mL [27]: 10%; viability at 24 h, 0.05 ug/mL [28]: 90%"
Ic1ccc(-c2csc(N/N=C/c3cccc4ccccc34)n2)cc1,16,16,73,64,80,80,35,64,16,0.25,2,32,95,40,2,> 128,0.5,16,80,78,"MIC [21]: > 128 µg/mL; viability at 24 h, 0.5 ug/mL [22]: 80%; MIC [23]: 32 µg/mL; viability at 24 h, 100 ug/mL [24]: 0%; viability at 24 h, 50 ug/mL [25]: 39%; viability at 24 h, 100 ug/mL [26]: 2%; viability at 24 h, 50 ug/mL [27]: 5%; viability at 24 h, 0.05 ug/mL [28]: 90%"
